In PMC6911266 (Nature, 2019):
Where a chain is given by its changes, count along the chain named. Values joined by “and” are separate entries in the source; they are usually repeats but may differ in a detail not shown here. Equal values may be shown once.

What was measured:
[1] = tested on: P. falciparum WT (3D7) parasite line; test: Parasite drug susceptibility assay; format: cell-based, Plasmodium falciparum; details: Plasmodium falciparum, 3D7, 72 h
Method in brief: (§1)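 Asynchronous asexual blood-stage parasites were seeded at 0.3% parasitemia and 1% hematocrit into 2-fold, 10-point test compound dilutions. Incubation was 72 h at 37°C under 5% O2/5% CO2/90% N2. Final parasitemia was read by flow cytometry. IC50 came from nonlinear regression, 4 independent assays in duplicate, with two-tailed Mann-Whitney U tests.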

[2] = tested on: P. falciparum Dd2^Dd2 parasite line; test: Parasite drug susceptibility assay; format: cell-based, Plasmodium falciparum; details: Plasmodium falciparum, DD2, 72 h
Method in brief: as §1

[3] = tested on: P. falciparum parasites with PfCRT haplotypes/mutations; details: cited from earlier work; for Associated Phenotype, mutation C350R: haplotype 7G8+C350R, this study; for Associated Phenotype, mutation C350R / Associated Phenotype, mutation C72S / Associated Phenotype, mutation F145I / Associated Phenotype, mutation G353V / Associated Phenotype, mutation H97Y / Associated Phenotype, mutation I218F / Associated Phenotype, mutation M343L / Associated Phenotype, mutation T93S / Associated Phenotype, mutation A220S / Associated Phenotype, mutation I356T/L / Associated Phenotype, mutation N326S/D / Associated Phenotype, mutation M74I / Associated Phenotype, mutation N75E / Associated Phenotype, mutation Q271E / Associated Phenotype, mutation R371I / Associated Phenotype, mutation K76T: field; for Associated Phenotype, mutation C72S: haplotype 7G8; for Associated Phenotype, mutation C101F: haplotype Dd2+C101F, lab; for Associated Phenotype, mutation F145I: haplotype Dd2+F145I; for Associated Phenotype, mutation G353V: haplotype Dd2+G353V; for Associated Phenotype, mutation H97Y: haplotype Dd2+H97Y; for Associated Phenotype, mutation I218F: haplotype Dd2+I218F; for Associated Phenotype, mutation M343L: haplotype Dd2+M343L; for Associated Phenotype, mutation T93S: haplotype Dd2+T93S; for Associated Phenotype, mutation A220S / Associated Phenotype, mutation I356T/L / Associated Phenotype, mutation N326S/D: haplotype Dd2/7G8; for Associated Phenotype, mutation M74I / Associated Phenotype, mutation N75E / Associated Phenotype, mutation Q271E / Associated Phenotype, mutation R371I: haplotype Dd2; for Associated Phenotype, mutation K76T: haplotype Dd2 and 7G8
PfCRT Dd2 [4] = target: T1, PfCRT Dd2 (Plasmodium falciparum, UniProt Q9N623, A220S/I356T/K76T/M74I/N326S/N75E/Q271E/R371I); test: Equilibrium dialysis binding, PfCRT variant in nanodiscs; details: for Bmax, binding at pH 5.5 / Bmax, binding at pH 7.5: equilibrium dialysis
T1 sequence (Q9N623 1-424 M74I/N75E/K76T/A220S/Q271E/N326S/I356T/R371I): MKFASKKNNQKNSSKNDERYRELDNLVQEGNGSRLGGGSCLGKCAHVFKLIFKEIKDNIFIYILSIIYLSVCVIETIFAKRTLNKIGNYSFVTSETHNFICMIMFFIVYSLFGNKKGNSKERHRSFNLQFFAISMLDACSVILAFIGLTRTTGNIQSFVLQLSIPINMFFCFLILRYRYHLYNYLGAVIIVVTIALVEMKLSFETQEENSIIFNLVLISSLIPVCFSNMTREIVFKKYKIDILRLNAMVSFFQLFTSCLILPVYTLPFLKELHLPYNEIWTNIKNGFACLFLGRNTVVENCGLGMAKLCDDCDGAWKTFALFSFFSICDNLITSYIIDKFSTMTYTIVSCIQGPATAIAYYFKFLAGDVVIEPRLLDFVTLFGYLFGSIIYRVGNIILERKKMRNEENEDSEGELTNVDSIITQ

[5] = tested on: P. falciparum Dd2^Dd2 parasite line; test: [3H]-drug accumulation assay in cultured parasites; format: cell-based, Plasmodium falciparum; details: 60 min, trophozoites
Method in brief: (§2)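 Sorbitol-synchronized early trophozoites (24–26 h) were magnet-purified and resuspended in bicarbonate-free RPMI 1640 (25 mM HEPES, 10 mM glucose, 0.2 mM hypoxanthine, pH 7.4), counted by hemocytometer. They were mixed with an equal volume of radiolabelled drug (10 nM [3H]-CQ before mixing) for 1 h at 37°C, spun through dibutyl phthalate, then scintillation counted. CAR was internal/external drug, corrected for uninfected erythrocytes, per 10^6 cells at 75 fl; 4–6 assays in duplicate.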

[6] = tested on: P. falciparum WT (3D7) parasite line; test: [3H]-drug accumulation assay in cultured parasites; format: cell-based, Plasmodium falciparum; details: 60 min, trophozoites
Method in brief: as §2

[7] = tested on: P. falciparum 7G8^7G8+C350R parasite line; test: [3H]-drug accumulation assay in cultured parasites; format: cell-based, Plasmodium falciparum; details: 60 min, trophozoites
Method in brief: as §2

PfCRT Dd2 [8] = target: T1, PfCRT Dd2; test: Transport; format: biochemical; details: for transport activity (in words): proteoliposomes
[9] = tested on: P. falciparum 7G8^7G8 parasite line; test: Parasite drug susceptibility assay; format: cell-based, Plasmodium falciparum; details: Plasmodium falciparum, 7G8, 72 h
Method in brief: as §1

PfCRT 7G8 = target: T2, PfCRT 7G8 (Plasmodium falciparum, UniProt W7FI62); test: Scintillation proximity assay; format: binding; details: for competition of [3H]-Arg binding (in words): 125 nM [3H]-Arg, 1 μM CQ or PPQ, 0.1 μM amodiaquine, 1 mM Arg, Lys or Leu; for EC50: half-maximal binding constant (EC50), isotopic dilution, SPA, nanodiscs, pH 7.5, isotopic dilution of [3H]-CQ or [3H]-PPQ
T2 sequence (W7FI62 1-424): T1 sequence (Q9N623 1-424 M74I/N75E/K76T/A220S/Q271E/N326S/I356T/R371I) with C72S, I74M, E75N, E271Q, S326D, T356L, I371R

PfCRT 7G8+F145I [10] = target: T3, PfCRT 7G8+F145I (Plasmodium falciparum, UniProt W7FI62, F145I); test: Equilibrium dialysis binding, PfCRT variant in nanodiscs; details: for Bmax, binding at pH 5.5 / Bmax, binding at pH 7.5: equilibrium dialysis
T3 sequence (W7FI62 1-424 F145I): T1 sequence (Q9N623 1-424 M74I/N75E/K76T/A220S/Q271E/N326S/I356T/R371I) with C72S, I74M, E75N, F145I, E271Q, S326D, T356L, I371R

PfCRT 7G8+F145I [11] = target: T3, PfCRT 7G8+F145I; test: Transport; format: biochemical; details: for 1-min uptake, transport in proteoliposomes: 100 nM [3H]-drug, inwardly-directed pH gradient; for Vmax, transport in proteoliposomes: initial rates over 3 s, Michaelis-Menten fit; for transport activity (in words): proteoliposomes
[12] = binding at pH 5.5, equilibrium dialysis, pH 5.5
[13] = binding at pH 7.5, equilibrium dialysis, pH 7.5

| Compound | IC50 [1] | IC50 [2] | Associated Phenotype, mutation C350R [3] | Associated Phenotype, mutation C72S [3] | Associated Phenotype, mutation C101F [3] | Associated Phenotype, mutation F145I [3] | Associated Phenotype, mutation G353V [3] | Associated Phenotype, mutation H97Y [3] | Associated Phenotype, mutation I218F [3] | Associated Phenotype, mutation M343L [3] | Associated Phenotype, mutation T93S [3] | Associated Phenotype, mutation A220S [3] | Associated Phenotype, mutation I356T/L [3] | Associated Phenotype, mutation N326S/D [3] | Associated Phenotype, mutation M74I [3] | Associated Phenotype, mutation N75E [3] | Associated Phenotype, mutation Q271E [3] | Associated Phenotype, mutation R371I [3] | Associated Phenotype, mutation K76T [3] | Kd (PfCRT Dd2 [4]; [12]) | other results |
| --- | --- | --- | --- | --- | --- | --- | --- | --- | --- | --- | --- | --- | --- | --- | --- | --- | --- | --- | --- | --- | --- |
| Clc1ccc2c(N3CCN(CCCN4CCN(c5ccnc6cc(Cl)ccc56)CC4)CC3)ccnc2c1 [PPQ, piperaquine] | 16.2 ± 1.3 nM | 18.3 ± 1.9 nM | R low | S | R | R | R mod. | PPQ-R (CQ-R) | R | R low | PPQ-R (CQ-R) | S | S | S | S | S | S | S | S | 80 ± 10 nM | Kd (PfCRT Dd2 [4]; [13]): 220 ± 30 nM; Bmax, binding at pH 5.5 (PfCRT Dd2 [4]; pH 5.5): 0.39 ± 0.01 mol CQ/mol PfCRT; Bmax, binding at pH 7.5 (PfCRT Dd2 [4]; pH 7.5): 0.39 ± 0.02 mol CQ/mol PfCRT; [3H]-PPQ CAR (cellular accumulation ratio) ([5]; 20 nM [3H]-PPQ): 1861.3 ± 91.8; [3H]-PPQ CAR (cellular accumulation ratio) ([6]; 20 nM [3H]-PPQ): 2123.8 ± 72.2; [3H]-PPQ CAR (cellular accumulation ratio) ([7]; 20 nM [3H]-PPQ): 1207.4 ± 119.8; transport activity (in words) (PfCRT Dd2 [8]): Minimal; IC50 [9]: 21.4 ± 1 nM; competition of [3H]-Arg binding (in words) (PfCRT 7G8): effectively competed; EC50 (PfCRT 7G8): ~190 nM and 190 nM; Kd (PfCRT 7G8+F145I [10]; [12]): 220 ± 30 nM; Kd (PfCRT 7G8+F145I [10]; [13]): 260 ± 30 nM; Bmax, binding at pH 5.5 (PfCRT 7G8+F145I [10]; pH 5.5): 0.38 ± 0.01 mol CQ/mol PfCRT; Bmax, binding at pH 7.5 (PfCRT 7G8+F145I [10]; pH 7.5): 0.42 ± 0.01 mol CQ/mol PfCRT; fold increase in Kd compared with 7G8 parental isoform (PfCRT 7G8+F145I [10]; pH 5.5): ~ 2 fold; 1-min uptake, transport in proteoliposomes (PfCRT 7G8+F145I [11]): 1.41 ± 0.12 nmol/mg; Vmax, transport in proteoliposomes (PfCRT 7G8+F145I [11]): 109.30 ± 7.27 nmol/mg/min; transport activity (in words) (PfCRT 7G8+F145I [11]): substantially increased |
| CCN(CC)CCCC(C)Nc1ccnc2cc(Cl)ccc12 (centres unmarked) [CQ, chloroquine] | 12.2 ± 0.5 nM | 143 ± 21.8 nM | S | R | S | S | S | PPQ-R (CQ-R) | R low | S | PPQ-R (CQ-R) | R | R | R | R | R | R | R | R | 200 ± 40 nM | Kd (PfCRT Dd2 [4]; [13]): 310 ± 40 nM; Bmax, binding at pH 5.5 (PfCRT Dd2 [4]; pH 5.5): 0.42 ± 0.04 mol CQ/mol PfCRT; Bmax, binding at pH 7.5 (PfCRT Dd2 [4]; pH 7.5): 0.38 ± 0.01 mol CQ/mol PfCRT; [3H]-CQ CAR (cellular accumulation ratio) ([5]; 5 nM [3H]-CQ): 26.3 ± 2.9; [3H]-CQ CAR (cellular accumulation ratio) ([6]; 5 nM [3H]-CQ): 876.7 ± 38.7; [3H]-CQ CAR (cellular accumulation ratio) ([7]; 5 nM [3H]-CQ): 406.4 ± 22.4; 1-min uptake, transport in proteoliposomes (PfCRT Dd2 [8]; 100 nM [3H]-drug, 1 min, inwardly-directed pH gradient): 3.33 ± 0.22 nmol/mg; Vmax, transport in proteoliposomes (PfCRT Dd2 [8]; initial rates over 3 s, Michaelis-Menten fit): 91.37 ± 2.79 nmol/mg/min; transport activity (in words) (PfCRT Dd2 [8]): robust transport activity; IC50 [9]: 83 ± 7.5 nM; competition of [3H]-Arg binding (in words) (PfCRT 7G8): effectively competed; EC50 (PfCRT 7G8): ~300 nM and 297 nM; Kd (PfCRT 7G8+F145I [10]; [12]): 240 ± 60 nM; Kd (PfCRT 7G8+F145I [10]; [13]): 290 ± 50 nM; Bmax, binding at pH 5.5 (PfCRT 7G8+F145I [10]; pH 5.5): 0.39 ± 0.03 mol CQ/mol PfCRT; Bmax, binding at pH 7.5 (PfCRT 7G8+F145I [10]; pH 7.5): 0.43 ± 0.02 mol CQ/mol PfCRT; 1-min uptake, transport in proteoliposomes (PfCRT 7G8+F145I [11]): 0.24 ± 0.05 nmol/mg; Vmax, transport in proteoliposomes (PfCRT 7G8+F145I [11]): 63.01 ± 3.57 nmol/mg/min; transport activity (in words) (PfCRT 7G8+F145I [11]): reduced uptake |
